Data set [1] in a line: Selectivity index, ratio of IC50 for rat L6 cells to IC50 for Trypanosoma brucei rhodesiense STIB900. Type of data set: toxicity, cell-based. As to conditions: L6 cells versus Trypanosoma brucei rhodesiense STIB900, read-out: Ratio IC50. Put shortly: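 Selectivity index is IC50 for L6 rat myoblasts divided by IC50 for T. b. rhodesiense STIB900. Both IC50s were measured in vitro.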

The subject of data set [2] is Poly(dA-dT)oligonucleotide.
In another data set the test system is L6. The experiment in a line: Cytotoxicity against rat L6 cells. Type of data set: cell-based. Put shortly:
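Cultured L6 rat myoblast cells were used to measure IC50 cytotoxicity.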

The test system of data set [3] is Trypanosoma brucei rhodesiense. The data set is described as follows: Antiparasitic activity against Trypanosoma brucei rhodesiense STIB900 infected in mouse assessed as mean relapse day of parasitemia at 5 mg/kg, ip for 4 days. Type of data set: functional. The settings on record: route intraperitoneal. Put shortly: (§1)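 Acute STIB900 mouse model. Hydrochloride salts were given intraperitoneally at 5 mg/kg/day on four consecutive days. Cure is the number of mice surviving and parasite-free on day 60. Relapse is the mean day parasitemia reappears.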

The subject of a further data set is Plasmodium falciparum. The experiment in a line: Antiparasitic activity against Plasmodium falciparum K1. It is filed as functional, organism-based. Put shortly:
(§2)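 Compounds tested in vitro as hydrochloride salts against Plasmodium falciparum K1 or Trypanosoma brucei rhodesiense STIB900.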

In data set [4] the test system is Trypanosoma brucei rhodesiense. The experiment in a line: Antiparasitic activity against Trypanosoma brucei rhodesiense STIB900. Type of data set: functional, organism-based. Put shortly: as §2
Data set [5] in a line: Selectivity index, ratio of IC50 for rat L6 cells to IC50 for Plasmodium falciparum K1. Type of data set: toxicity, cell-based. As to conditions: L6 cells versus Plasmodium falciparum K1, read-out: Ratio IC50. Put shortly: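 Selectivity index is IC50 for L6 rat myoblasts divided by IC50 for P. falciparum K1. Both IC50s were measured in vitro.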
Data set [6] concerns Trypanosoma brucei rhodesiense. The experiment in a line: Antiparasitic activity against Trypanosoma brucei rhodesiense STIB900 infected in mouse assessed as cured at 5 mg/kg, ip for 4 days. It is filed as functional, organism-based. On the set-up: dose 5 mg/kg. Put shortly: as §1

Calls of active or inactive are those of the source. The rule behind the calls is not given here.

Broadly, the ΔTm is the shift of the melting midpoint relative to a reference. By IC50 is commonly meant the concentration needed to halve the response being measured. Regarding `Cl.Cl.N=C(N)c1ccc(-c2ccc3cc(-c4ccc(C(=N)N)o4)[nH]c3c2)cc1`, the selectivity ratio in data set [1] stood at 541; in data set [5] it was 736. Also, the ΔTm in data set [2] turned out to be 24.9 °C. In addition, the IC50 in the data set with L6 was found to be 9200 nM; with Plasmodium falciparum, 12.5 nM; in data set [4], 17 nM. The Activity in data set [3] came out at 18 days. In addition, the outcome in data set [6] was inactive.
Regarding `N=C(N)c1ccc(-c2cc3ccc(C(=N)N)cc3[nH]2)cc1` [DAPI], the selectivity ratio in data set [1] came to 48. Besides, the ΔTm in data set [2] is over 27 °C. The Activity in data set [3] is 17 days. Besides, in data set [4], the IC50 was 18 nM.
Turning to `N=C(N)c1ccc(-c2ccc(-c3ccc(C(=N)N)cc3)o2)cc1` [FURAMIDINE], the Activity in data set [3] is 20 days.
Regarding `Cl.Cl.N=C(N)c1ccc(-c2ccc3cc(-c4cc(C(=N)N)ccn4)[nH]c3c2)cc1`, the selectivity ratio in data set [1] worked out at 2320; in data set [5] it was 644. Besides, the ΔTm in data set [2] was over 27 °C. The values for the IC50 (in the data set with L6; with Plasmodium falciparum; in data set [4]) were 11600 nM, 18 nM and 5 nM, respectively. Besides, the Activity in data set [3] turned out to be 24 days.
Consider `Cl.Cl.Cn1c(-c2ccc(C(=N)N)cc2)nc2cc(-c3ccc(C(=N)N)cc3)ccc21`, for which the figures for the selectivity ratio in data set [1] and in data set [5] were over 11300 and over 130000, respectively. Moreover, the ΔTm in data set [2] is 11.2 °C. For the same compound, the IC50 with L6 is over 169000 nM; in the data set on Plasmodium falciparum, 1.3 nM; in data set [4] it was 15 nM. Moreover, the Activity in data set [3] came out at 11 days. The result in data set [6] was inactive.
As for `Cl.Cl.N=C(N)c1ccc(-c2ccc3nc(-c4ccc(C(=N)N)cc4)n(O)c3c2)cc1`, the selectivity ratio stood at 256 in data set [1] and 6890 in data set [5]. In addition, in data set [2], the ΔTm is 12.2 °C. For the same compound, the IC50 turned out to be 124000 nM in the data set with L6, 18 nM in the data set on Plasmodium falciparum and 484 nM in data set [4]. Also, the Activity in data set [3] stood at 8 days. Besides, the result in data set [6] was inactive.
Turning to `N=C(N)c1ccc(OCCCCCOc2ccc(C(=N)N)cc2)cc1` [PENTAMIDINE], the IC50 in the data set with L6 was found to be 46000 nM. In addition, in data set [3], the Activity is 20 days.
In the case of `Cl.Cl.N=C(N)c1ccc(-c2ccc3[nH]c(-c4ccc(C(=N)N)s4)cc3c2)cc1`, the selectivity ratio in data set [1] is 4950; in data set [5] it was 1390. Moreover, the ΔTm in data set [2] was 25.5 °C. Also, the IC50 in the data set with L6 amounted to 9900 nM; with Plasmodium falciparum, 7.1 nM; in data set [4] it was 2 nM. In data set [3], the Activity was 17 days.
Turning to `Cl.Cl.N=C(N)c1ccc(-c2ccc3cc(-c4ccc(C(=N)N)s4)[nH]c3c2)cc1`, the values for the selectivity ratio in data set [1] and in data set [5] were 550 and 198, respectively. Further, the ΔTm in data set [2] was over 27 °C. The IC50 in the data set with L6 was 2200 nM; with Plasmodium falciparum it was 11.1 nM; in data set [4], 4 nM. Further, in data set [3], the Activity was 17 days.
For the compound `Cl.Cl.N=C(N)c1ccc(-c2ccc3[nH]c(-c4ccc(C(=N)N)cc4)cc3c2)cc1`, the selectivity ratio in data set [1] stood at 2330; in data set [5], 1180. The ΔTm in data set [2] worked out at 23.7 °C. Besides, the IC50 with L6 is 6700 nM; in the data set on Plasmodium falciparum, 5.7 nM; in data set [4], 3 nM. The Activity in data set [3] amounted to 20 days.
For the compound `N=C(N)c1ccc(-c2ccc(-c3cc4ccc(C(=N)N)cc4[nH]3)cc2)cc1`, the ΔTm in data set [2] is over 27 °C. The IC50 in the data set with L6 was 10500 nM; in the data set with Plasmodium falciparum, 3.3 nM; in data set [4], 2 nM.
On to `Cl.Cl.N=C(N)c1ccc(-c2ccc3cc(-c4cnccc4C(=N)N)[nH]c3c2)cc1`, for which the results for the selectivity ratio in data set [1] and in data set [5] were 650 and 265, respectively. In addition, the ΔTm in data set [2] was over 27 °C. Further, the IC50 was 2600 nM in the data set with L6, 9.8 nM with Plasmodium falciparum and 4 nM in data set [4]. The Activity in data set [3] worked out at 24 days.
Turning to `Cl.Cl.N=C(N)c1ccc(-c2ccc3[nH]c(-c4ccc(C(=N)N)cc4)nc3c2)cc1`, the selectivity ratio in data set [1] came to 15600; in data set [5] it was 16900. Besides, the ΔTm in data set [2] was over 27 °C. Besides, the figures for the IC50 (in the data set on L6; with Plasmodium falciparum; in data set [4]) were 62400 nM, 3.7 nM and 4 nM, respectively. For the same compound, the Activity in data set [3] came out at 18 days. Besides, in data set [6], the outcome was inactive.
For `N=C(N)c1ccc(-c2ccc(-c3nc4ccc(C(=N)N)cc4[nH]3)cc2)cc1`, the thermal shift (ΔTm) in data set [2] was over 27 °C. Besides, the IC50 with L6 worked out at 17000 nM; in the data set on Plasmodium falciparum, 0.5 nM; in data set [4] it was 7.7 nM. Further, the selectivity ratio in data set [5] came to 34000.
On to `Cl.Cl.N=C(N)c1ccc(-c2ccc3cc(-c4ccc(C(=N)N)cc4)[nH]c3c2)cc1`, for which the figures for the selectivity ratio in data set [1] and in data set [5] were 1130 and 653, respectively. Moreover, in data set [2], the ΔTm is over 27 °C. The IC50 came to 3400 nM in the data set with L6, 5.2 nM in the data set with Plasmodium falciparum and 3 nM in data set [4]. In addition, the Activity in data set [3] amounted to 20 days. The outcome in data set [6] was inactive.

(Values after ChEMBL document CHEMBL1765028 (Bioorg Med Chem, 2011).)
